Laboratory results from ChEMBL document CHEMBL2203175, “Discovery and optimization of sulfonyl acrylonitriles as selective, covalent inhibitors of protein phosphatase methylesterase-1” (J Med Chem, 2011).
Substitutions are numbered along the chain they refer to. Calls of active or inactive are those of the source. No cut-off for these calls is given here.

What was measured:
[1] = molecular target: Protein phosphatase methylesterase 1 (Homo sapiens, UniProt Q9Y570); assay: Inhibition of PME1 binding to FP-rhodamine in human MDA-MB-231 cells after 45 mins by gel-based competitive activity-based protein profiling assay
[2] = molecular target: T1, Protein phosphatase methylesterase 1 (Homo sapiens) (UniProt Q9Y570); assay: Inhibition of PME1-based PP2A […] in human HEK293T cells at 50 uM after 3 hrs by Western blot analysis; type: cell-based; details: HEK-293T
T1 sequence (whole entry): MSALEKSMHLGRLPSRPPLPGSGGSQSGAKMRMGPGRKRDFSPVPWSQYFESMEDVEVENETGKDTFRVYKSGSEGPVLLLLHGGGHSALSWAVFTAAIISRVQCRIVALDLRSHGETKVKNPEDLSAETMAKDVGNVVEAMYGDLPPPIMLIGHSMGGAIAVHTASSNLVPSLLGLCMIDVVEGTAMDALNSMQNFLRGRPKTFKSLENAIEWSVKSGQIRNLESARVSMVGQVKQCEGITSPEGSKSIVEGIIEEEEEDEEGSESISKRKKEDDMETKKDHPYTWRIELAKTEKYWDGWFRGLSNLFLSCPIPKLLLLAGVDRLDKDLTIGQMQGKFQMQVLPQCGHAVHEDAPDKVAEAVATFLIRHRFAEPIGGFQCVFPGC

[3] = molecular target: Acylamino-acid-releasing enzyme (Mus musculus) (UniProt Q8R146); assay: Inhibition of acyl peptide hydrolase binding to FP-rhodamine in mouse brain soluble proteome at 50 uM after 30 mins by […] activity-based protein profiling assay relative to control; type: tissue-based
[4] = molecular target: T2, Protein phosphatase methylesterase 1 (Mus musculus) (UniProt Q8BVQ5); assay: Inhibition of PME1 binding to FP-rhodamine in mouse brain soluble proteome at 20 uM after 30 mins by […] activity-based protein profiling assay relative to control; type: tissue-based
T2 sequence (whole entry): T1 sequence (whole entry) with S42T, S114G, P123S, I150V, S167A, S168A, I268V, S269N

[5] = molecular target: Acylamino-acid-releasing enzyme (Homo sapiens) (UniProt P13798); assay: Inhibition of acyl peptide hydrolase binding to FP-rhodamine in human HEK293T cells at 0.5 to 50 uM after 30 mins by […] activity-based protein profiling assay; details: HEK-293T
[6] = molecular target: T3, Protein phosphatase methylesterase 1 (Mus musculus, UniProt Q8BVQ5); assay: Inhibition of PME1 binding to FP-rhodamine in mouse brain soluble proteome after 45 mins by gel-based competitive activity-based protein profiling assay
T3 sequence (Q8BVQ5 whole entry): T1 sequence (whole entry) with S42T, S114G, P123S, I150V, S167A, S168A, I268V, S269N

[7] = molecular target: T1, Protein phosphatase methylesterase 1 (Homo sapiens); assay: Inhibition of PME1 overexpressed in HEK293T cells assessed as reduction in demethylated PP2A level at 20 uM after 1 hr by Western blot analysis relative to control; type: cell-based; details: HEK-293T
Outline: (§1)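 HEK 293T cells, either stably overexpressing PME-1 or untransfected, treated in medium for 1 h at 37 °C. Total cell extract (2 mg/mL) run on reducing SDS-PAGE (10%) and blotted with demethylated-specific (4b7), methylated-specific (2A10) and total PP2A antibodies, imaged by infrared fluorescence. Mean ± SEM, n = 3, compared against DMSO-treated cells.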

[8] = molecular target: T1, Protein phosphatase methylesterase 1 (Homo sapiens); assay: Inhibition of PME1 overexpressed in HEK293T cells assessed as increase in methylated PP2A level at 20 uM after 1 hr by Western blot analysis; type: cell-based; details: HEK-293T
Outline: as §1

[9] = molecular target: Prolyl endopeptidase (Mus musculus) (UniProt Q9QUR6); assay: Inhibition of prolyl endopeptidase binding to FP-rhodamine in mouse brain soluble proteome at 50 uM after 30 mins by […] activity-based protein profiling assay relative to control; type: tissue-based
[10] = molecular target: T1, Protein phosphatase methylesterase 1 (Homo sapiens); assay: Inhibition of PME1 expressed in untransfected HEK293T cells assessed as reduction in demethylated PP2A level at 500 nM after 1 hr by Western blot analysis; type: cell-based; details: HEK-293T
Outline: as §1

Acylamino-acid-releasing enzyme (Mus musculus), sequence (Q8R146 whole entry): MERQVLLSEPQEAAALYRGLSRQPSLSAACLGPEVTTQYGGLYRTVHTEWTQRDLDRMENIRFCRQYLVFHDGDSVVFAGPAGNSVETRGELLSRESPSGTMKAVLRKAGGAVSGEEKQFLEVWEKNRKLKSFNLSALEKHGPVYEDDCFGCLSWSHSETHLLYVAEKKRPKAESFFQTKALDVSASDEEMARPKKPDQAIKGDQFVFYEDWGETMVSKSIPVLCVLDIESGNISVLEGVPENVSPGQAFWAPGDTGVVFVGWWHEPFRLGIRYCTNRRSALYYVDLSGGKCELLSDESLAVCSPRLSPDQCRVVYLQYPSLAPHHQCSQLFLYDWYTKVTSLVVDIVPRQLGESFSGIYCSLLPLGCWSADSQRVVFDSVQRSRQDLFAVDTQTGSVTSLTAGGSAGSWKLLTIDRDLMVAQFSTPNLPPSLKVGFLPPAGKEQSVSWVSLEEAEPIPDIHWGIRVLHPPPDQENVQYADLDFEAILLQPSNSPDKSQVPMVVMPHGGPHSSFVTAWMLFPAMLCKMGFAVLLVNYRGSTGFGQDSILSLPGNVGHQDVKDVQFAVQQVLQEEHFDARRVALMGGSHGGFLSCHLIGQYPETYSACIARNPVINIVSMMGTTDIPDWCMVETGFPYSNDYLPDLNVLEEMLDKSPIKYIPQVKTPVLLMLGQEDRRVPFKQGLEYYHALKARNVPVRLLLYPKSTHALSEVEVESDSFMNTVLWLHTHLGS
Prolyl endopeptidase (Mus musculus), sequence (Q9QUR6 whole entry, looked up): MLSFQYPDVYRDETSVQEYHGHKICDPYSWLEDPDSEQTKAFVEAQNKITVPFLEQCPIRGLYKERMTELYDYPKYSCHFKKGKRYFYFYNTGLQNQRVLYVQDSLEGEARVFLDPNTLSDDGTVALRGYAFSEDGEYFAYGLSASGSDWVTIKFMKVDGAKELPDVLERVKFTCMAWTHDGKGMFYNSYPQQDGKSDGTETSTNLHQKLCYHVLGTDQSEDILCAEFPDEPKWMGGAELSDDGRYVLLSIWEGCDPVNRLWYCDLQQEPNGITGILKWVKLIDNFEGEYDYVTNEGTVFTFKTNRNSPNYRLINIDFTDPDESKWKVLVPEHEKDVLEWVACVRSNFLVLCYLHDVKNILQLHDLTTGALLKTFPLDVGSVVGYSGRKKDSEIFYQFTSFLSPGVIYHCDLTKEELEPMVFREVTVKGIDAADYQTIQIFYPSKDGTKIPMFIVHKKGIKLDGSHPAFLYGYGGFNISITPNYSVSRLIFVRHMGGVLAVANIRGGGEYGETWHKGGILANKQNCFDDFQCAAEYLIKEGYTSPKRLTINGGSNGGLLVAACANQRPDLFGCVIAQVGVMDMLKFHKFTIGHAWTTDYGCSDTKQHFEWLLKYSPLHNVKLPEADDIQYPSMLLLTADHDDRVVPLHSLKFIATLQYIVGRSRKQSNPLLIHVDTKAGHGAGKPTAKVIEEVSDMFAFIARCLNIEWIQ
Acylamino-acid-releasing enzyme (Homo sapiens), sequence (P13798 whole entry): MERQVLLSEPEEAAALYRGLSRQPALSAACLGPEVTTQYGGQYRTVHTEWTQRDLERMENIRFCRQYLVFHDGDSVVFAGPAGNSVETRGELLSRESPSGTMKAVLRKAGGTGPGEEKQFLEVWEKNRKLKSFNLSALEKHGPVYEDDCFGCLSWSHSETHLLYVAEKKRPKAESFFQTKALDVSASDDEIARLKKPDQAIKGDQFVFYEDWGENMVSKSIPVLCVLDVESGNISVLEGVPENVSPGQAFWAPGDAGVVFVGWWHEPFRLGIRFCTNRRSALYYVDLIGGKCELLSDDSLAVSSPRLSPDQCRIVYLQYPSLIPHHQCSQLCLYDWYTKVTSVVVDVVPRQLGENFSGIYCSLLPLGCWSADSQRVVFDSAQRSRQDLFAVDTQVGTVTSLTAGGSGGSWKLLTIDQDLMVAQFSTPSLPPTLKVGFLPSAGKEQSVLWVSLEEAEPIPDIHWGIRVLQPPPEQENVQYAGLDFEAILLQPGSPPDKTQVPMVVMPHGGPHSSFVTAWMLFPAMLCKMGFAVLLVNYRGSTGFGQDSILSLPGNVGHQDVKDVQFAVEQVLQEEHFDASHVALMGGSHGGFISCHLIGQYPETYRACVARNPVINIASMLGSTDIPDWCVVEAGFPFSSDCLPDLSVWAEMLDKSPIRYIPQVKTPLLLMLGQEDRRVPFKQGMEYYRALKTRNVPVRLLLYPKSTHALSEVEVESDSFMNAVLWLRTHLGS

| inhibition [4] [%] | IC50 [6] [µM] | Compound | other results |
| --- | --- | --- | --- |
| 90 |  | CS(=O)(=O)/C(C#N)=C/c1cccn1S(=O)(=O)c1ccccc1 | IC50 [1]: 10.8 µM; inhibition [2]: Active; inhibition [3]: > 50%; inhibition [5]: Active |
| 0 |  | CS(=O)(=O)/C(C#N)=C/c1ccccc1 |  |
|  | 4 | CS(=O)(=O)/C(C#N)=C/c1cccn1S(=O)(=O)c1ccc(C#N)cc1 | inhibition [9]: > 50% |
| 0 |  | CS(=O)(=O)/C(C#N)=C/c1ccc([N+](=O)[O-])cc1 |  |
|  | 2.5 | CS(=O)(=O)/C(C#N)=C/c1cccn1S(=O)(=O)c1cccc(C#N)c1 |  |
|  | 3 | CS(=O)(=O)/C(C#N)=C/c1cccn1S(=O)(=O)c1ccc([N+](=O)[O-])cc1 |  |
| 0 |  | CS(=O)(=O)/C(C#N)=C/c1ccc[nH]1 |  |

The next lines start with the compound.

| Compound | inhibition [4] [%] | IC50 [6] [µM] | other results |
| --- | --- | --- | --- |
| CS(=O)(=O)/C(C#N)=C/c1cccn1S(=O)(=O)c1c(F)c(F)c(F)c(F)c1F |  | > 20 |  |
| N#C/C(=C\c1cccn1S(=O)(=O)c1cccc(C#N)c1)S(=O)(=O)c1ccc(F)cc1 |  | 0.64 | inhibition [7]: 80%; inhibition [8]: Active |
| CS(=O)(=O)/C(=C/c1cccn1S(=O)(=O)c1ccccc1)CN | 0 |  |  |
| N#CC(C#N)=Cc1cccn1S(=O)(=O)c1ccccc1 | 50 |  |  |
| CC(C)(C)S(=O)(=O)/C(C#N)=C/c1cccn1S(=O)(=O)c1ccccc1 |  | 6.8 |  |
| COC(=O)N1C(=O)[C@](c2ccccc2)(C2CCCC2)N1C(=O)OC |  |  | inhibition [10]: Active |
| CC(C)(C)S(=O)(=O)/C(C#N)=C/c1cccn1S(=O)(=O)c1cccc(C#N)c1 |  | 3.4 |  |
| CS(=O)(=O)/C(C#N)=C/c1cccn1S(=O)(=O)c1ccc(Cl)cc1 |  |  | inhibition [3]: > 50% |
| CS(=O)(=O)C(C#N)Cc1cccn1S(=O)(=O)c1ccccc1 (stereo unspecified) | 0 |  |  |
| CS(=O)(=O)C(=Cc1cccn1S(=O)(=O)c1ccccc1)S(C)(=O)=O | 0 |  | inhibition [9]: > 50% |
| N#C/C(=C\c1cccn1S(=O)(=O)c1ccccc1)S(=O)(=O)c1ccccc1 |  | > 20 |  |
